These results are taken from PubChem BioAssay.

The nature of experiment [1]: SK-BR-3 cell growth inhibitors, pilot screen, 24 h, human (AID 572;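 active = viability at or below 10% of carrier control in both of two separate runs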;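 also: compound exposure lasted between 18 and 24 h rather than exactly 24 h; 100% = carrier-treated control wells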). The note with it: SK-BR-3 viability, CellTiter-Glo luminescence, at 10 µM, stronger effect = lower value. On the technique in general: ATP-based viability assays read luminescence as a measure of living cells.
Experiment [2] in a line: HUVEC growth inhibition – cell-based, human, primary screen (AID 575).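 Also: 100% = median of untreated cell wells with 0.1% DMSO on each plate.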 The following applies: HUVEC proliferation, CellTiter-Glo luminescence, 72 h; at 10 µM; stronger effect = lower value. A digest of the protocol: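 System: primary human umbilical vein endothelial cells; Quantity: 1250 endothelial cells in each well; Buffer or medium: supplemented EBM, 2% fetal bovine serum; Doses: one dose, 10 µM final, 0.1% DMSO; Incubation: 72 h compound incubation; Technique: ATP-based CellTiter-Glo luminescent read; Evaluation: percent of median DMSO-control luminescence; Controls: vehicle and MePR control wells.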

Experiment [3] is described as follows: growth inhibitors of H69AR lung tumor, primary screen, human, duplicate replicates (AID 580;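 active = viability at or under a set limit in both replicates, limit being median viability minus 3 SD, cut at about 48% in these data, passing the limit was not always enough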;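 also: 100% = mean luminescence of untreated wells and 0% = no signal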). The following applies: H69AR lung tumor cells viability, ATP luminescence, 72 h; at 10 µM; stronger effect = lower value.
A short description of experiment [4]: reversal of MRP1-mediated doxorubicin resistance, pilot screen, H69AR cells, doxorubicin co-treatment (AID 601;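 active = viability loss from added drug above about 55%, and viability with drug at most 40%, in both replicates, limit read from the data, passing the limit was not always enough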). The note with it: CellTiter-Glo, 72 h, at 10 µM; for differential viability (reversal): stronger effect = higher value.
A short description of experiment [5]: 384-well plate pilot, post-Golgi transport modulator project, inhibition of yeast transport mutant growth (AID 636; in the data active = inhibition above about 31%). The following applies: absorbance 615 nm, about 18 h, stronger effect = higher value.
Experiment [6] is described as follows: growth suppression of yeast trafficking mutant, preliminary HTS, modulators of trafficking downstream of Golgi apparatus project, 1536-format plate, OD 615 nm (AID 637; in the data active = inhibition above about 30%). The following applies: yeast transport mutant growth, absorbance 615 nm, 18 h; stronger effect = higher value.
Where [7] appears, read: H69AR cells + 2 uM doxorubicin, measured here: viability with 2 uM doxorubicin, stronger effect = lower value.
Where [8] appears, read: H69AR cells, compound alone cytotoxicity.

Structures are written as SMILES. Calls of active or inactive are those of the source.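 The calls were made as follows, unless noted: active = viability at or below 30% in both replicate assays; inconclusive = viability at or below 30% in just one of the two assays; inactive = the rest.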

As a reminder, the viability is a read-out of living cells in per cent, often relative to untreated cells. The inhibition is the relative decrease from the control value, in per cent. In the case of `COCCN(Cc1cc2cc3c(cc2n2nnnc12)OCO3)C(=O)c1ccccc1F`, the viability in experiment [1] is 94% (inactive); in experiment [2], 113% (inactive); in experiment [3], 101% (inactive); in experiment [4] (setting [7]) it was 99.3%; in experiment [4] (setting [8]), 101%. Moreover, the differential viability (reversal) in experiment [4] (H69AR cells + 2 uM doxorubicin) is 2.13% (inactive). Besides, the inhibition in experiment [5] is -6.35% (inactive); in experiment [6], -7.27% (inactive).

Turning to `CCOC(=O)c1nnc2ccnn2c1N`, the viability in experiment [1] was 74% (inactive); in experiment [2], 87.9% (inactive); in experiment [3] it was 109% (inactive); in experiment [4] (setting [7]) it was 107%; in experiment [4] (setting [8]) it was 109%. Moreover, the differential viability (reversal) in experiment [4] (H69AR cells + 2 uM doxorubicin) is 1.61% (inactive). In addition, the values for the inhibition in experiment [5] and in experiment [6] were -4.79% (inactive) and -2.91% (inactive), respectively.

In the case of `CC(=O)Oc1ccc(C(c2ccc(OC(C)=O)cc2)c2ccccn2)cc1`, the viability is 91% (inactive) in experiment [1]; 79% (inactive) in experiment [2]; 94.9% (inactive) in experiment [3]; 95.2% in experiment [4] (setting [7]); 94.9% in experiment [4] (setting [8]). In experiment [4] (H69AR cells + 2 uM doxorubicin), the differential viability (reversal) is -0.25% (inactive). For the same molecule, the inhibition was -0.52% (inactive) in experiment [5] and 0.83% (inactive) in experiment [6].

For `CCOc1ccccc1CN(Cc1ccco1)S(=O)(=O)c1ccc(-n2cnnn2)c(OC)c1`, the viability was 82.5% (inactive) in experiment [1]; 54.7% (inactive) in experiment [2]; 6.69% (active) in experiment [3]; 74.1% in experiment [4] (setting [7]); 6.69% in experiment [4] (setting [8]). Besides, the differential viability (reversal) in experiment [4] (H69AR cells + 2 uM doxorubicin) was -67.4% (inactive). Moreover, the inhibition in experiment [5] is -3.7% (inactive); in experiment [6] it was -2.06% (inactive).

Consider `CCOc1ccc2nc(SCC(=O)Nc3ncccn3)[nH]c2c1`, for which the viability in experiment [1] was 92% (inactive); in experiment [2], 97.4% (inactive); in experiment [3] it was 105% (inactive); in experiment [4] (setting [7]), 86.6%; in experiment [4] (setting [8]), 105%. Besides, the differential viability (reversal) in experiment [4] (H69AR cells + 2 uM doxorubicin) was 18.1% (inactive). Also, the inhibition in experiment [5] was -1.62% (inactive); in experiment [6], 3.45% (inactive).

As for `c1cncc(C2Nc3ccccc3-c3nc4ccccc4n32)c1` (centres undefined), the viability in experiment [1] is 90% (inactive); in experiment [2], 98.1% (inactive); in experiment [3], 78.7% (inactive); in experiment [4] (setting [7]), 90.9%; in experiment [4] (setting [8]) it was 78.7%. In experiment [4] (H69AR cells + 2 uM doxorubicin), the differential viability (reversal) is -12.2% (inactive). Also, the inhibition in experiment [5] is -2.53% (inactive); in experiment [6], 0.91% (inactive).

`COC(=O)Nc1sc2c(c1C(N)=O)CCCCCC2`: the viability in experiment [1] was 89% (inactive); in experiment [2], 105% (inactive); in experiment [3], 99.5% (inactive); in experiment [4] (setting [7]), 80.2%; in experiment [4] (setting [8]), 99.5%. Further, in experiment [4] (H69AR cells + 2 uM doxorubicin), the differential viability (reversal) is 19.3% (inactive). The inhibition is -1.82% (inactive) in experiment [5] and 5.25% (inactive) in experiment [6].

Regarding `C=CCOC(=O)CC(NC(=O)c1ccccc1)c1ccccc1` (centres undefined), the viability was 110% (inactive) in experiment [1]; 108% (inactive) in experiment [2]; 105% (inactive) in experiment [3]; 85.3% in experiment [4] (setting [7]); 105% in experiment [4] (setting [8]). Also, the differential viability (reversal) in experiment [4] (H69AR cells + 2 uM doxorubicin) was 19.7% (inactive). The inhibition in experiment [5] is -3.73% (inactive); in experiment [6], -5.45% (inactive).

For the molecule `OCCNC1=NCCN1`, the viability in experiment [1] is 54% (inactive); in experiment [2], 99.5% (inactive); in experiment [3] it was 96.8% (inactive); in experiment [4] (setting [7]), 90.7%; in experiment [4] (setting [8]) it was 96.8%. In addition, in experiment [4] (H69AR cells + 2 uM doxorubicin), the differential viability (reversal) is 6.17% (inactive). Also, the results for the inhibition in experiment [5] and in experiment [6] were -7.4% (inactive) and -0.55% (inactive), respectively.

`CCOC(=O)Nc1ccc(NS(=O)(=O)c2ccc(C)cc2)cc1`: the viability in experiment [1] was 72% (inactive); in experiment [2], 86.6% (inactive); in experiment [3] it was 83.7% (inactive); in experiment [4] (setting [7]) it was 96.1%; in experiment [4] (setting [8]), 83.7%. Besides, the differential viability (reversal) in experiment [4] (H69AR cells + 2 uM doxorubicin) was -12.3% (inactive). The results for the inhibition in experiment [5] and in experiment [6] were 1.92% (inactive) and -7.42% (inactive), respectively.

Turning to `CN1CCc2c(sc3c2c(=O)n(-c2cccc(Cl)c2)c2nncn32)C1`, the viability in experiment [1] is 102% (inactive); in experiment [2] it was 84.5% (inactive); in experiment [3] it was 95.8% (inactive); in experiment [4] (setting [7]), 109%; in experiment [4] (setting [8]), 95.8%. The differential viability (reversal) in experiment [4] (H69AR cells + 2 uM doxorubicin) is -13.3% (inactive). Further, the inhibition is -2.6% (inactive) in experiment [5] and -5.41% (inactive) in experiment [6].

With `COc1ccc(C(=O)NCCC(C)C)cc1S(=O)(=O)N1CCOCC1`, the viability is 98% (inactive) in experiment [1]; 98.8% (inactive) in experiment [2]; 102% (inactive) in experiment [3]; 94.2% in experiment [4] (setting [7]); 102% in experiment [4] (setting [8]). The differential viability (reversal) in experiment [4] (H69AR cells + 2 uM doxorubicin) is 7.34% (inactive). For the same molecule, the results for the inhibition in experiment [5] and in experiment [6] were -9.86% (inactive) and 2.73% (inactive), respectively.

For the molecule `Cc1ccc2nc(C3CCN(CC(=O)N4CCCCCC4)CC3)[nH]c2c1`, the viability was 84% (inactive) in experiment [1]; 108% (inactive) in experiment [2]; 96.3% (inactive) in experiment [3]; 107% in experiment [4] (setting [7]); 96.3% in experiment [4] (setting [8]). In addition, in experiment [4] (H69AR cells + 2 uM doxorubicin), the differential viability (reversal) is -10.6% (inactive). Moreover, the inhibition is -1.1% (inactive) in experiment [5] and 0.73% (inactive) in experiment [6].

As to `Nc1cccc(C(=O)O)c1`, the viability is 129% (inactive) in experiment [1]; 98.2% (inactive) in experiment [2]; 94.8% (inactive) in experiment [3]; 87.7% in experiment [4] (setting [7]); 94.8% in experiment [4] (setting [8]). The differential viability (reversal) in experiment [4] (H69AR cells + 2 uM doxorubicin) was 7.12% (inactive). The inhibition in experiment [5] was 1.82% (inactive); in experiment [6], 0.33% (inactive).

Turning to `COc1cccc(-c2nnc(SCC(N)=O)n2-c2ccc(Cl)cc2)c1`, the viability in experiment [1] is 114% (inactive); in experiment [2], 103% (inactive); in experiment [3], 97.1% (inactive); in experiment [4] (setting [7]), 92.6%; in experiment [4] (setting [8]), 97.1%. The differential viability (reversal) in experiment [4] (H69AR cells + 2 uM doxorubicin) was 4.49% (inactive). Besides, the inhibition in experiment [5] was 0% (inactive); in experiment [6], -4.19% (inactive).

Regarding `CC(=O)OCC[N+](C)(C)C`, the viability was 102% (inactive) in experiment [1]; 96.7% (inactive) in experiment [2]; 92.5% (inactive) in experiment [3]; 101% in experiment [4] (setting [7]); 92.5% in experiment [4] (setting [8]). Besides, the differential viability (reversal) in experiment [4] (H69AR cells + 2 uM doxorubicin) was -8.23% (inactive). Also, the inhibition was 1.95% (inactive) in experiment [5] and -2.5% (inactive) in experiment [6].

Consider `CCOc1ccccc1NC(=O)CSc1nnc2c(CC)c(C)nc(N)n12`, for which the viability in experiment [1] was 104% (inactive); in experiment [2], 113% (inactive); in experiment [3] it was 96.3% (inactive); in experiment [4] (setting [7]), 99.4%; in experiment [4] (setting [8]), 96.3%. For the same molecule, the differential viability (reversal) in experiment [4] (H69AR cells + 2 uM doxorubicin) was -3.08% (inactive). For the same molecule, the inhibition in experiment [5] is -5.81% (inactive); in experiment [6], -0.91% (inactive).

As for `Cn1c(=O)n(CCC(=O)O)c2ccccc21`, the viability was 93% (inactive) in experiment [1]; 111% (inactive) in experiment [2]; 97.2% (inactive) in experiment [3]; 84.1% in experiment [4] (setting [7]); 97.2% in experiment [4] (setting [8]). Besides, the differential viability (reversal) in experiment [4] (H69AR cells + 2 uM doxorubicin) was 13.1% (inactive). Besides, the values for the inhibition in experiment [5] and in experiment [6] were -7.67% (inactive) and 5% (inactive), respectively.
